# Results from PubChem BioAssay AID493226 (Broad Institute, 2011).
# Where “and” joins values, the source holds several entries; their conditions need not be identical. Equal entries are not always repeated. Records with an inconclusive call do not appear. Calls of active or inactive are those of the source.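 The calls were made as follows: active = every repeat test active, with falling cell-viability signal and fitted midpoint potency at most ten times the top dose; inconclusive = tests disagree, flat partial drop, or a poor curve fit; inactive = every test flat, too weak, or rising.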
# Tested on: not listed separately
# Test: breast cancer stem cell viability inhibitors – luminescence, dry powder, set 2, dose response (AID 493226)
# Details: HMLE_shECad viability, CellTiter-Glo luminescence, 72 h; at 30 µM (top of the series)
# Outline: (§1)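 System: HMLE_shECad model of stem-like breast cancer cells | Amount: 2000 cells/well | Buffer or medium: Serum-free CSC medium | Dosing: 100 nL compound per well by pin transfer | Schedule: Cell attachment ≥4 h, then compound exposure ~70-74 h, 37 °C, 5% CO2 | Signal: CellTiter-Glo luminescence, reagent diluted 1:3 in PBS, 12 min incubation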
row,SMILES,"activity change, negative = inhibition"
1,Cc1ccccc1NCC(=O)N/N=C/c1ccc[nH]1,-14.1% (inactive)
2,Cc1ccccc1/C=C/C(=O)NC1=NCCS1,-11.7% (inactive)
3,C/C(=N\NC(=O)COc1ccc(Cl)cc1Cl)c1ccc[nH]1,-10.8% (inactive)
4,O=C(N/N=C/c1ccc[nH]1)C1Cc2ccccc2O1 (stereo not given),12.7% (inactive)
5,O=C(NC1=NCCS1)c1cc2ccccc2[nH]1,-16.7% (inactive)
6,O=C(COc1ccc(Cl)cc1Cl)N/N=C/c1cccs1,-4.9% (inactive)
7,CC(C)c1ccc(/C=C/C(=O)O)cc1,4.33% (inactive)
8,O=C(COc1ccc(Cl)cc1Cl)N/N=C/c1ccco1,-7.8% (inactive)
9,O=C(C#Cc1ccccc1)NC1=NCCS1,3.65% (inactive)
10,CC(=O)Oc1ccc(/C=C/C(=O)NC2=NCCS2)cc1,-16.2% (inactive)
11,O=C(COc1ccc(Cl)cc1Cl)N/N=C/c1cnc[nH]1,3.31% (inactive)
12,O=C(/C=C/c1ccc(Cl)c(Cl)c1)NC1=NCCS1,8.35% (inactive)
13,O=C(COc1ccccc1F)N/N=C/c1ccc[nH]1,3.8% (inactive)
14,NNC(=O)COc1ccc(Cl)cc1Cl,-13% (inactive)
15,CCNC(=O)/C=C/c1ccc(C(C)C)cc1,0.062% (inactive)
16,O=Cc1ccc[nH]1,-5.79% (inactive)
17,COc1ccc(OC)c(/C=C/C(=O)NC2=NCCS2)c1,4.36% (inactive)
18,O=C(CCc1ccccc1)NC1=NCCS1,-2.41% (inactive)
19,O=C(/C=C/c1cc(Cl)ccc1Cl)NC1=NCCS1,-13.1% (inactive)
20,COc1cc(/C=C/C(=O)NC2=NCCS2)cc(OC)c1OC,0.693% (inactive)
21,CCN(CC)C(=O)/C=C/c1ccc(C(C)C)cc1,-2.71% (inactive)
22,Cc1c(C(=O)NC2=NCCS2)oc2ccccc12,-22.6% (inactive)
23,O=C(NC1CCCC1)c1ccc(COc2ccccc2)o1,-15.7% (inactive)
24,O=C(O)c1ccc(COc2ccccc2)o1,-1.91% (inactive)

# Tested on: HMLE_shECad viability, CellTiter-Glo luminescence, 72 h
# Test: as above
# Details: not given
# Outline: as §1
row,SMILES,AC50
1,CN(C)c1ccc(/C=C/C(=O)NC2=NCCS2)cc1,27.3 µM
2,COc1ccc(/C=C/C(=O)NC2=NCCS2)c(OC)c1,9.45 µM
3,Cc1csc(NC(=O)c2ccc(COc3ccccc3)o2)n1,1.18 µM
4,Cc1ccc(/C=N/NC(=O)COc2ccc(Cl)cc2Cl)[nH]1,14.3 µM
5,CC(C)(C)c1ccc2c(c1)OC(C(=O)N/N=C/c1ccc[nH]1)CO2 (stereo not given),2.52 µM and 2.79 µM
6,Cc1cc(Cl)ccc1OCC(=O)N/N=C/c1ccc[nH]1,2.89 µM
7,O=C(COc1c(Cl)cc(Cl)cc1Cl)N/N=C/c1ccc[nH]1,1.16 µM
8,Cc1csc(NC(=O)/C=C/c2ccc(C(C)C)cc2)n1,3.29 µM
9,CC(C)c1ccc(/C=C/C(=O)Nc2ccccc2)cc1,3.44 µM
10,O=C(COc1ccc(Cl)cc1)N/N=C/c1ccc[nH]1,22.5 µM
11,Cc1cc(C)c(/C=N/NC(=O)COc2ccc(Cl)cc2Cl)[nH]1,12.6 µM
12,O=C(COc1cc(Cl)ccc1Cl)N/N=C/c1ccc[nH]1,3.39 µM
13,O=C(N/N=C/c1ccc[nH]1)c1cc2ccccc2o1,6.33 µM
14,CC(C)c1ccc(/C=C/C(=O)NC2=NCCS2)cc1,0.839 µM
15,O=C(COc1ccc(F)cc1Cl)N/N=C/c1ccc[nH]1,8.88 µM
16,O=C(COc1ccc(Cl)cc1Cl)N/N=C/c1ccc[nH]1,2.38 µM and 3.33 µM
